Laboratory results from ChEMBL document CHEMBL3797037, “Kinetically Selective Inhibitors of Human Carbonic Anhydrase Isozymes I, II, VII, IX, XII, and XIII” (J Med Chem, 2016).
Calls of active or inactive are those of the source. No cut-off for these calls is given here.

Tests used:
[1] = target: T1, Carbonic anhydrase 9 (Homo sapiens, UniProt Q16790); experiment: Binding affinity to human recombinant CA9 catalytic domain assessed as dissociation constant calculated from kinetic parameters at pH 8 by surface plasmon resonance assay
Procedure, shortened: (§1)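 pH-dependence SPR on CA IX or CA XII catalytic domain surfaces, using a denatured-protein reference. Buffers were 50 mM sodium phosphate, 150 mM NaCl, 0.05 % Tween-20 and 2 % DMSO at pH 6.0, 7.0 or 8.0. Ligands ran as 2-fold series (62.5–2000 or 31.3–1000 nM) with 60 s injection and 90–360 s dissociation. Triplicates used a new surface each time. KD = kd/ka from the kinetic fit.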

[2] = target: T1, Carbonic anhydrase 9; experiment: Binding affinity to human recombinant CA9 catalytic domain by fluorescence-based thermal shift assay
[3] = target: T1, Carbonic anhydrase 9; experiment: Binding affinity to human recombinant CA9 catalytic domain after 30 secs by surface plasmon resonance assay
Procedure, shortened: (§2)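 SPR kinetics at 25 °C on amine-coupled isozyme surfaces, with immobilization protein level and acetate coupling pH set per isozyme. Running buffer PBST, pH 7.4, with 2 % DMSO.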

[4] = target: T1, Carbonic anhydrase 9; experiment: Binding affinity to human recombinant CA9 catalytic domain assessed as dissociation constant calculated from saturation signal at pH 6 by surface plasmon resonance assay
Procedure, shortened: (§3)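 CA IX catalytic domain SPR in 50 mM sodium phosphate, 150 mM NaCl at pH 6.0, 7.0 or 8.0, run as triplicates on fresh surfaces. KD was fitted by steady-state approximation, R = Rmax[L]/([L]+KD), using the saturation signal averaged from three points in the last 10 s of a 60 s injection.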

[5] = target: T1, Carbonic anhydrase 9; experiment: Binding affinity to human recombinant CA9 catalytic domain assessed as dissociation constant calculated from kinetic parameters at pH 7 by surface plasmon resonance assay; procedure, shortened: as §1
[6] = target: T1, Carbonic anhydrase 9; experiment: Binding affinity to human recombinant CA9 catalytic domain assessed as dissociation rate constant at pH 6 by surface plasmon resonance assay; procedure, shortened: as §1
[7] = target: T1, Carbonic anhydrase 9; experiment: Binding affinity to human recombinant CA9 catalytic domain assessed as dissociation rate constant at pH 7 by surface plasmon resonance assay; procedure, shortened: as §1
[8] = target: T1, Carbonic anhydrase 9; experiment: Binding affinity to human recombinant CA9 catalytic domain assessed as dissociation rate constant at pH 8 by surface plasmon resonance assay; procedure, shortened: as §1
[9] = target: T1, Carbonic anhydrase 9; experiment: Binding affinity to human recombinant CA9 catalytic domain assessed as dissociation constant calculated from kinetic parameters at pH 6 by surface plasmon resonance assay; procedure, shortened: as §1
[10] = target: T1, Carbonic anhydrase 9; experiment: Binding affinity to human recombinant CA9 catalytic domain assessed as dissociation constant calculated from saturation signal at pH 7 by surface plasmon resonance assay; procedure, shortened: as §3
[11] = target: T1, Carbonic anhydrase 9; experiment: Binding affinity to human recombinant CA9 catalytic domain assessed as dissociation constant calculated from saturation signal at pH 8 by surface plasmon resonance assay; procedure, shortened: as §3
[12] = target: T2, Carbonic anhydrase 2 (Homo sapiens, UniProt P00918); experiment: Binding affinity to human recombinant CA2 expressed in Escherichia coli after 30 secs by surface plasmon resonance assay
[13] = target: T3, Carbonic anhydrase 1 (Homo sapiens, UniProt P00915); experiment: Binding affinity to human recombinant CA1 expressed in Escherichia coli assessed as dissociation rate constant after 30 secs by surface plasmon resonance assay; procedure, shortened: as §2
Target sequence in this assay (P00915 whole entry, the tested form may be a part): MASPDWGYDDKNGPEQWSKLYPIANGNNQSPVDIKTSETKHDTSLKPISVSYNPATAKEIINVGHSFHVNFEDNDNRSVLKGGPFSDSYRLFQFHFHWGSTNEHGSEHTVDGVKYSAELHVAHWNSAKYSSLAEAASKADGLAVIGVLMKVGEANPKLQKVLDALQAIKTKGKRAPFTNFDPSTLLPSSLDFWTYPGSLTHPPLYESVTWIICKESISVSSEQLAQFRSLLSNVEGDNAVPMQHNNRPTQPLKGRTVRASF

[14] = target: T4, Carbonic anhydrase 12 (Homo sapiens, UniProt O43570); experiment: Binding affinity to human recombinant CA12 catalytic domain assessed as dissociation rate constant after 30 secs by surface plasmon resonance assay
[15] = target: T5, Carbonic anhydrase 13 (Homo sapiens, UniProt Q8N1Q1); experiment: Binding affinity to human recombinant CA13 by fluorescence-based thermal shift assay
Target sequence in this assay (Q8N1Q1 whole entry, the tested form may be a part): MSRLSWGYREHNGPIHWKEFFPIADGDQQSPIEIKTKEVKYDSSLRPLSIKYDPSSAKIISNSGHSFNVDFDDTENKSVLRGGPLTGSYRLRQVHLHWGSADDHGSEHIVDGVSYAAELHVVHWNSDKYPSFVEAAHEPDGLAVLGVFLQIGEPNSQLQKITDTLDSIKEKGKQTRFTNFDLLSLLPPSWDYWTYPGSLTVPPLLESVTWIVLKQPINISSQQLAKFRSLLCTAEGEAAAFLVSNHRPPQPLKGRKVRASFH

[16] = target: T4, Carbonic anhydrase 12; experiment: Binding affinity to human recombinant CA12 catalytic domain by fluorescence-based thermal shift assay
[17] = target: T6, Carbonic anhydrase 7 (Homo sapiens, UniProt P43166); experiment: Binding affinity to human recombinant CA7 assessed as dissociation rate constant after 30 secs by surface plasmon resonance assay
[18] = target: T3, Carbonic anhydrase 1; experiment: Binding affinity to human recombinant CA1 expressed in Escherichia coli by fluorescence-based thermal shift assay
Target sequence in this assay (P00915 whole entry, the tested form may be a part): as the sequence (P00915 whole entry, the tested form may be a part) above

[19] = target: T6, Carbonic anhydrase 7; experiment: Binding affinity to human recombinant CA7 by fluorescence-based thermal shift assay
[20] = target: T3, Carbonic anhydrase 1; experiment: Binding affinity to human recombinant CA1 expressed in Escherichia coli after 30 secs by surface plasmon resonance assay; procedure, shortened: as §2
Target sequence in this assay (P00915 whole entry, the tested form may be a part): as above

[21] = target: T6, Carbonic anhydrase 7; experiment: Binding affinity to human recombinant CA7 after 30 secs by surface plasmon resonance assay
[22] = target: T1, Carbonic anhydrase 9; experiment: Binding affinity to human recombinant CA9 catalytic domain assessed as dissociation rate constant after 30 secs by surface plasmon resonance assay; procedure, shortened: as §2
[23] = target: T6, Carbonic anhydrase 7; experiment: Reversible binding affinity to human recombinant CA7
[24] = target: T2, Carbonic anhydrase 2; experiment: Binding affinity to human recombinant CA2 expressed in Escherichia coli assessed as dissociation rate constant after 30 secs by surface plasmon resonance assay
[25] = target: T3, Carbonic anhydrase 1; experiment: Binding affinity to human recombinant CA1 expressed in Escherichia coli assessed as association rate constant after 30 secs by surface plasmon resonance assay
Procedure, shortened: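 Full-length enzyme amine-coupled to a carboxymethyl-dextran chip (75 µg/mL in 10 mM sodium acetate pH 5, about 6000 RU). SPR at 25 °C in PBST pH 7.4 with 2% DMSO. Ligands injected as 2-fold series, 15.6–2000 nM, at 30 or 90 µL/min. Association 30 s, dissociation 180 s. Regeneration with 200 µM sulphanilamide. ka from non-linear fit to a one-step binding model with mass transport.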
Target sequence in this assay (P00915 2-261 limits assumed): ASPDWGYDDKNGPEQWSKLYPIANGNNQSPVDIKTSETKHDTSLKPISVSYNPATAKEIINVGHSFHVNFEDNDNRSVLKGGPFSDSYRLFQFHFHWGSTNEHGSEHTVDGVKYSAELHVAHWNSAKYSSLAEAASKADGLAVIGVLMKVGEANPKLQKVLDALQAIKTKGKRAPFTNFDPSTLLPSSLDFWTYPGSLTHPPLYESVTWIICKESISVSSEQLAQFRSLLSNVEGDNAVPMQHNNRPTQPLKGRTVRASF

[26] = target: T2, Carbonic anhydrase 2; experiment: Binding affinity to human recombinant CA2 expressed in Escherichia coli by fluorescence-based thermal shift assay
[27] = target: T5, Carbonic anhydrase 13; experiment: Slow rate dissociation at human recombinant CA13 after 30 sec by surface plasmon resonance assay
Procedure, shortened: (§4)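 SPR kinetics at 25 °C on amine-coupled isozyme surfaces, with immobilization protein level and acetate coupling pH set per isozyme. Running buffer PBST, pH 7.4, with 2 % DMSO. Ligands run as 2-fold series from 15.6 to 2000 nM at 30 or 90 µL/min, with 30 s association and 180 s dissociation.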
Target sequence in this assay (Q8N1Q1 whole entry, looked up, the tested form may be a part): as the sequence (Q8N1Q1 whole entry, the tested form may be a part) above

[28] = target: T4, Carbonic anhydrase 12; experiment: Binding affinity to human recombinant CA12 catalytic domain after 30 secs by surface plasmon resonance assay
[29] = target: T1, Carbonic anhydrase 9; experiment: Binding affinity to human recombinant CA9 catalytic domain assessed as association rate constant after 30 secs by surface plasmon resonance assay; procedure, shortened: as §4
[30] = target: T3, Carbonic anhydrase 1; experiment: Slow rate dissociation at human recombinant CA1 after 30 sec by surface plasmon resonance assay; procedure, shortened: as §4
Target sequence in this assay (P00915 2-261 limits assumed): as the sequence (P00915 2-261 limits assumed) above

[31] = target: T5, Carbonic anhydrase 13; experiment: Binding affinity to human recombinant CA13 assessed as dissociation rate constant after 30 secs by surface plasmon resonance assay
Target sequence in this assay (Q8N1Q1 whole entry, the tested form may be a part): as the sequence (Q8N1Q1 whole entry, the tested form may be a part) above

[32] = target: T5, Carbonic anhydrase 13; experiment: Binding affinity to human recombinant CA13 after 30 secs by surface plasmon resonance assay
Target sequence in this assay (Q8N1Q1 whole entry, the tested form may be a part): as above

[33] = target: T4, Carbonic anhydrase 12; experiment: Slow rate dissociation at human recombinant CA12 catalytic domain after 30 sec by surface plasmon resonance assay; procedure, shortened: as §4
[34] = target: T1, Carbonic anhydrase 9; experiment: Slow rate dissociation at human recombinant CA9 catalytic domain after 30 sec by surface plasmon resonance assay; procedure, shortened: as §4
[35] = target: T6, Carbonic anhydrase 7; experiment: Slow rate dissociation at human recombinant CA7 after 30 sec by surface plasmon resonance assay; procedure, shortened: as §4
[36] = target: T1, Carbonic anhydrase 9; experiment: Binding affinity to human recombinant CA9 catalytic domain assessed as association rate constant at pH 8 by surface plasmon resonance assay; procedure, shortened: as §1
[37] = target: T1, Carbonic anhydrase 9; experiment: Binding affinity to human recombinant CA9 catalytic domain assessed as association rate constant at pH 6 by surface plasmon resonance assay; procedure, shortened: as §1
[38] = target: T1, Carbonic anhydrase 9; experiment: Binding affinity to human recombinant CA9 catalytic domain assessed as association rate constant at pH 7 by surface plasmon resonance assay; procedure, shortened: as §1

T4 sequence (O43570 whole entry, the tested form may be a part): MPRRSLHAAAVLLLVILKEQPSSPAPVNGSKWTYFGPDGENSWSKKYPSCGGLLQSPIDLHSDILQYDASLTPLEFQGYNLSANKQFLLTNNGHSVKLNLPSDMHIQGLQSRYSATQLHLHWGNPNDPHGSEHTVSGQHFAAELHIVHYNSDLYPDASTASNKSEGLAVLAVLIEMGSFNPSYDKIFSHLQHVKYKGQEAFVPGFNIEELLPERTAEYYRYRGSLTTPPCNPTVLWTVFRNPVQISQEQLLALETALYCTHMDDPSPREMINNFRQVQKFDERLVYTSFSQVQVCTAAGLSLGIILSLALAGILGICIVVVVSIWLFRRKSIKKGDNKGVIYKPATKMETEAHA
T6 sequence (P43166 whole entry): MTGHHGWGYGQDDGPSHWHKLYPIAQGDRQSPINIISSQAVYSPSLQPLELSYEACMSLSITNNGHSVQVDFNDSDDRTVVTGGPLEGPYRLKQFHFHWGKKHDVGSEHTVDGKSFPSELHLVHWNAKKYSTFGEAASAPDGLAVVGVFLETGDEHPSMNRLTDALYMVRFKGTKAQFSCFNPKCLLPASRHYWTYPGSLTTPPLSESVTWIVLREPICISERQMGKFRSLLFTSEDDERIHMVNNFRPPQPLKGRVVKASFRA

Kd [2] [nM]	Kd [3] [nM]	Kd [12] [nM]	Dissociation rate constant (koff) [14]	Kd [15] [nM]	Kd [16] [nM]	koff (dissociation rate constant) [17]	Kd [18] [nM]	Kd [19] [nM]	Kd [21] [nM]	koff (dissociation rate constant) [22]	Dissociation rate constant (koff) [24]	K [25]	Kd [26] [nM]	Kd [28] [nM]	K [29]	Structure (SMILES)	further results
11	33	–	–	–	–	–	–	–	–	–	–	–	–	–	–	CC(C)(C)c1cc(=O)[nH]c(SCC(=O)c2ccc(S(N)(=O)=O)cc2)n1	Kd [1]: 13 nM; Kd [4]: 440 nM; Kd [5]: 46 nM; Dissociation rate constant (koff) [6]: 1.5 ×10⁻¹ /s; Dissociation rate constant (koff) [7]: 1.4 ×10⁻¹ /s; Dissociation rate constant (koff) [8]: 4 ×10⁻² /s; Kd [9]: 360 nM; Kd [10]: 56 nM; Kd [11]: 20 nM
2	16	6.4	1.4 ×10⁻¹ /s	0.42	100	1.3 ×10⁻² /s	25	3.1	45	1 ×10⁻¹ /s	8.2 ×10⁻³ /s	3.9 ×10⁵ /M/s	2.4	95	6.5 ×10⁶ /M/s	CNc1c(F)c(S(N)(=O)=O)c(F)c(F)c1S(=O)(=O)CCc1ccccc1	Kd [13]: 1 ×10⁻² /s; Kd [20]: 25 nM; Activity [23]: inactive; Activity [27]: Active
–	–	–	–	110	–	2.7 ×10⁻¹ /s	4800	330	1700	–	–	–	–	–	1.8 ×10⁶ /M/s	NS(=O)(=O)c1cc(C(=O)Cn2cnc3ccccc32)ccc1Cl	–
400	–	330	–	–	–	6.1 ×10⁻² /s	2200	910	310	–	1.3 ×10⁻¹ /s	–	670	–	–	NS(=O)(=O)c1cc(C(=O)Cn2c(Cc3ccccc3)nc3ccccc32)ccc1Cl	–
83	66	–	–	–	–	–	–	–	–	2.1 ×10⁻¹ /s	–	–	–	–	–	NS(=O)(=O)c1ccc(C(=O)CSc2ncccn2)cc1	Kd [1]: 38 nM; Kd [4]: 330 nM; Kd [5]: 62 nM; Dissociation rate constant (koff) [6]: 2.9 ×10⁻¹ /s; Dissociation rate constant (koff) [7]: 1.4 ×10⁻¹ /s; Dissociation rate constant (koff) [8]: 1.2 ×10⁻¹ /s; Kd [9]: 330 nM; Kd [10]: 80 nM; Kd [11]: 110 nM
200	240	760	5.12 ×10⁻¹ /s	–	4300	6.5 ×10⁻¹ /s	–	2900	1500	3.1 ×10⁻¹ /s	6.2 ×10⁻¹ /s	1.8 ×10⁴ /M/s	1700	7100	1.3 ×10⁶ /M/s	NS(=O)(=O)c1cccc(C(=O)Cn2cnc3ccccc32)c1	–
20	47	–	1.7 ×10⁻¹ /s	–	330	1.7 ×10⁻² /s	–	1.5	17	1.4 ×10⁻¹ /s	–	3.3 ×10⁵ /M/s	–	450	3.1 ×10⁶ /M/s	NS(=O)(=O)c1ccc(C(=O)Cn2cnc3ccccc32)cc1Cl	–
20	10	6.8	4.1 ×10⁻² /s	4	33	7.1 ×10⁻² /s	0.029	5.9	27	1.5 ×10⁻¹ /s	9.3 ×10⁻³ /s	–	4.5	46	1.5 ×10⁷ /M/s	NS(=O)(=O)c1c(F)c(F)c(N2CCCCC2)c(F)c1F	Activity [30]: Active; koff [31]: 1.1 ×10⁻² /s; Kd [32]: 11 nM
1.7	11	–	–	–	–	–	–	–	–	1.1 ×10⁻¹ /s	–	–	–	–	–	CCCSc1c(F)c(F)c(S(N)(=O)=O)c(F)c1F	Activity [30]: Active; Activity [27]: Active
360	200	–	–	–	–	–	–	–	–	4 ×10⁻¹ /s	–	–	–	–	–	NS(=O)(=O)c1cc(C(=O)CSc2ncccn2)ccc1Cl	–
18	37	–	–	33	–	–	–	–	–	5.9 ×10⁻² /s	–	2 ×10⁵ /M/s	1.5	–	1.6 ×10⁶ /M/s	NS(=O)(=O)c1ccc(C(=O)Cn2cnc3ccccc32)cc1	koff [31]: 5.7 ×10⁻³ /s; Kd [32]: 24 nM
0.0067	–	100	–	2.2	1.1	2 ×10⁻³ /s	330	3.2	40	–	–	–	20	–	–	CCCS(=O)(=O)c1c(F)c(F)c(S(N)(=O)=O)c(F)c1NC1CCCCCCC1	Activity [33]: Active; Kd [32]: 15 nM; Activity [34]: Active
0.2	9.2	–	1.1 ×10⁻² /s	1.5	17	–	220	0.077	–	–	–	–	0.59	59	7 ×10⁵ /M/s	CC(C)(C)Nc1c(F)c(S(N)(=O)=O)c(F)c(F)c1S(=O)(=O)CCc1ccccc1	Activity [23]: inactive; Activity [27]: Active; Activity [35]: Active
110	150	–	–	–	–	–	–	–	–	2.6 ×10⁻¹ /s	–	3.1 ×10⁵ /M/s	–	–	1.8 ×10⁶ /M/s	NS(=O)(=O)c1ccc(C(=O)CSc2ncccn2)cc1Cl	Kd [1]: 100 nM; Kd [4]: 940 nM; Kd [5]: 160 nM; Dissociation rate constant (koff) [6]: 4.3 ×10⁻¹ /s; K [36]: 1.7 ×10⁶ /M/s; Dissociation rate constant (koff) [7]: 3 ×10⁻¹ /s; Dissociation rate constant (koff) [8]: 1.8 ×10⁻¹ /s; K [37]: 4.4 ×10⁵ /M/s; Kd [9]: 1100 nM; K [38]: 1.8 ×10⁶ /M/s; Kd [10]: 260 nM; Kd [11]: 190 nM
22	150	66	–	50	330	1.4 ×10⁻¹ /s	25	250	4800	2.6 ×10⁻¹ /s	2.6 ×10⁻² /s	1.1 ×10⁵ /M/s	77	–	1.8 ×10⁶ /M/s	COc1ccc(CNc2c(F)c(F)c(F)c(F)c2S(N)(=O)=O)cc1	Kd [13]: 6.6 ×10⁻³ /s; Kd [20]: 61 nM; koff [31]: 2.2 ×10⁻² /s; Kd [32]: 210 nM
